Measurements published in ChEMBL document CHEMBL4808188, “Development of BET inhibitors as potential treatments for cancer: A search for structural diversity” (Bioorg Med Chem Lett, 2021).
Values after ≈ are worked out from the molar mass of the structure shown.

Key:
[1] = Metabolic stability in rat liver microsomes assessed as half life measured upto 120 mins; assay type: ADME, Microsome
[2] = Metabolic stability in dog liver microsomes assessed as half life measured upto 120 mins; assay type: ADME, Canis lupus familiaris, Microsome; details: for half-life: liver microsomes
[3] = Metabolic stability in mouse liver microsomes assessed as half life measured upto 120 mins; assay type: ADME, Microsome
[4] = Metabolic stability in monkey liver microsomes assessed as half life measured upto 120 mins; assay type: ADME, Macaca mulatta, Microsome; details: rhesus monkey
[5] = Antiproliferative activity against Velcade-resistant human JJN-3R cells assessed as reduction in cell viability; assay type: functional, cell-based
Procedure, shortened: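 Multiple myeloma cell proliferation assay in the Velcade-resistant JJN3R line; IC50 taken from proliferation.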

[6] = Antitumor activity against human JJN-3R cells xenografted in po dosed mouse assessed as tumor growth inhibition administered qd for 7 days beginning 8 days after tumor-cell implantation; assay type: functional; details: 168 h, time 7 day, read-out: MED
Procedure, shortened: (§1)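 JJN3R multiple myeloma xenograft in mice. Oral dosing once daily for 7 days began 8 days after tumor-cell implantation, on established tumors. Read-out was % tumor growth inhibition, and the minimum efficacious dose was identified.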

[7] = molecular target: T1, Bromodomain-containing protein 4 (Homo sapiens, UniProt O60885); assay: Inhibition of BRD4 (unknown origin)
Procedure, shortened: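 BRD4 binding assay; IC50 in nM, reported as mean ± SEM.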

[8] = Protein binding in human serum assessed as free fraction; assay type: ADME, cell-free
[9] = molecular target: T1, Bromodomain-containing protein 4; assay: Inhibition of BRD4 (unknown origin) assessed as reduction in c-Myc expression
Procedure, shortened: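 Functional c-Myc assay with MYC expression as the read-out; IC50 in nM, reported as mean ± SEM.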

[10] = Solubility of the compound in phosphate buffer at pH 6.5; assay type: physicochemical
Procedure, shortened: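 Solubility measured in 50 mM phosphate buffer at pH 6.5; reported in µg/mL.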

[11] = Antitumor activity against human JJN-3R cells xenografted in mouse assessed as tumor growth inhibition at 1 mg/kg, po qd administered for 7 days beginning 8 days after tumor-cell implantation; assay type: functional; details: 168 h, time 7 day, read-out: TGI; procedure, shortened: as §1
[12] = Metabolic stability in human liver microsomes assessed as half life measured upto 120 mins; assay type: ADME, Microsome
[13] = AUC (0 to 24 hrs) in mouse at 3 mg/kg, po measured for 24 hrs; assay type: ADME, organism-based; parameters: route oral, time 24 hrs, dose 3 mg/kg; details: in vivo
[14] = Permeability of the compound at pH 7.4 by PAMPA; assay type: ADME; details: read-out: permeability
Procedure, shortened: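 PAMPA run at pH 7.4; permeability reported in nm/sec.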

[15] = Antitumor activity against human JJN-3R cells xenografted in mouse assessed as tumor growth inhibition at 2 mg/kg, po qd administered for 7 days beginning 8 days after tumor-cell implantation; assay type: functional; details: 168 h, time 7 day, read-out: TGI; procedure, shortened: as §1
[16] = Antitumor activity against human JJN-3R cells xenografted in mouse assessed as tumor growth inhibition at 4 mg/kg, po qd administered for 7 days beginning 8 days after tumor-cell implantation; assay type: functional; details: 168 h, time 7 day, read-out: TGI; procedure, shortened: as §1

SMILES: [2H]C([2H])([2H])c1nnn(C)c1-c1cnc2c3ccc(C(C)(C)O)c(F)c3n([C@H](c3ncccc3F)C3CCOCC3)c2c1
- half-life [1]: 47 min
- half-life [2]: 37 min
- half-life [3]: 16 min
- half-life [4]: 22 min
- IC50 [5]: 1.7 nM
- minimal effective dose [6]: 1 mg/kg
- IC50 [7]: 0.6 nM
- fraction unbound [8]: 0.06
- IC50 [9]: 0.9 nM
- solubility [10]: 91 µg/mL (≈ 170 µM)
- inhibition in vivo at 1 mg/kg [11]: 91%
- half-life [12]: 75 min
- AUC(0-t) at 24 h [13]: 10.9 µM·h
- Papp [14]: 42 ×10⁻⁶ cm/s

SMILES: [2H]C([2H])([2H])c1nnn(C)c1-c1cnc2c3ccc(C(C)(C)O)cc3n([C@H](c3ncccc3F)C3CCOCC3)c2c1
- half-life [1]: 48 min
- half-life [2]: 36 min
- half-life [3]: 24 min
- half-life [4]: 22 min
- IC50 [5]: 3.6 nM
- IC50 [7]: 0.9 nM
- fraction unbound [8]: 0.04
- IC50 [9]: 1 nM
- half-life [12]: 79 min
- Papp [14]: 27 ×10⁻⁶ cm/s

SMILES: Cc1nnn(C)c1-c1cnc2c3ccc(C(C)(C)O)cc3n(C(c3cnn[nH]3)C3CCOCC3)c2c1 (configuration not stated)
- IC50 [5]: 710 nM
- IC50 [7]: 27 nM
- IC50 [9]: 210 nM
- Papp [14]: 12 ×10⁻⁶ cm/s

SMILES: [2H]C([2H])([2H])c1nnn(C)c1-c1cnc2c3c(F)cc(C(C)(C)O)cc3n([C@H](c3cc(C)on3)C3CCOCC3)c2c1
- half-life [1]: 33 min
- half-life [2]: 71 min
- half-life [3]: 17 min
- half-life [4]: 34 min
- IC50 [5]: 3.9 nM
- IC50 [9]: 2.8 nM
- half-life [12]: 120 min
- Papp [14]: 41 ×10⁻⁶ cm/s

SMILES: Cc1cc([C@H](C2CCOCC2)n2c3cc(C(C)(C)O)ccc3c3ncc(-c4c(C)nnn4C)cc32)no1
- half-life [1]: 26 min
- half-life [2]: 38 min
- half-life [3]: 10 min
- half-life [4]: 16 min
- IC50 [5]: 11 nM
- IC50 [7]: 1.6 nM
- IC50 [9]: 2.8 nM
- half-life [12]: 61 min
- Papp [14]: 35 ×10⁻⁶ cm/s

SMILES: [2H]C([2H])([2H])c1nnn(C)c1-c1cnc2c3cc(F)c(C(C)(C)O)cc3n([C@H](c3ccccc3)C3CCOCC3)c2c1
- half-life [1]: 46 min
- t1/2 ([2]; microsomes, 2 h): 32 min
- inhibition in vivo at 2 mg/kg [15]: 77%
- half-life [3]: 41 min
- half-life [4]: 19 min
- IC50 [5]: 6 nM
- IC50 [7]: 0.9 nM
- fraction unbound [8]: 0.01
- inhibition in vivo at 4 mg/kg [16]: 78%
- IC50 [9]: 2 nM
- solubility [10]: 4 µg/mL (≈ 7.74 µM)
- half-life [12]: 52 min
- AUC(0-t) at 24 h [13]: 12.6 µM·h
- Papp [14]: 69 ×10⁻⁶ cm/s

SMILES: [2H]C([2H])([2H])c1nnn(C)c1-c1cnc2c3ccc(C(C)(C)O)cc3n([C@H](c3cc(C)on3)C3CCOCC3)c2c1
- half-life [1]: 33 min
- half-life [2]: 75 min
- half-life [3]: 30 min
- half-life [4]: 37 min
- IC50 [5]: 9.9 nM
- IC50 [7]: 1.2 nM
- fraction unbound [8]: 0.14
- IC50 [9]: 2.1 nM
- half-life [12]: 64 min
- Papp [14]: 26 ×10⁻⁶ cm/s

SMILES: [2H]C([2H])([2H])c1nnn(C)c1-c1cnc2c3ccc(C(C)(C)O)cc3n([C@H](c3ccc(Cl)cn3)C3CCOCC3)c2c1
- half-life [1]: 62 min
- half-life [2]: 61 min
- half-life [3]: 35 min
- half-life [4]: 37 min
- IC50 [5]: 4.8 nM
- IC50 [7]: 1 nM
- fraction unbound [8]: 0.06
- inhibition in vivo at 4 mg/kg [16]: 76%
- IC50 [9]: 1.2 nM
- half-life [12]: 55 min
- Papp [14]: 61 ×10⁻⁶ cm/s

SMILES: [2H]C([2H])([2H])c1nnn(C)c1-c1cnc2c3cc(F)c(C(C)(C)O)cc3n([C@H](c3cc(C)on3)C3CCOCC3)c2c1
- half-life [1]: 3 min
- half-life [2]: 33 min
- half-life [3]: 26 min
- half-life [4]: 21 min
- IC50 [5]: 14 nM
- IC50 [7]: 1.4 nM
- IC50 [9]: 2.2 nM
- half-life [12]: 54 min
- Papp [14]: 69 ×10⁻⁶ cm/s

SMILES: Cc1cc([C@H](C2CCOCC2)n2c3cc(C(C)(C)O)ccc3c3ncc(-c4c(C)nnn4C)cc32)n(C)n1
- half-life [1]: 59 min
- half-life [2]: 52 min
- half-life [3]: 50 min
- half-life [4]: 36 min
- IC50 [5]: 55 nM
- IC50 [7]: 2.3 nM
- IC50 [9]: 7.1 nM
- half-life [12]: 83 min
- Papp [14]: 15 ×10⁻⁶ cm/s

SMILES: [2H]C([2H])([2H])c1nnn(C)c1-c1cnc2c3ccc(C(C)(C)O)c(F)c3n([C@H](c3cc(C)on3)C3CCOCC3)c2c1
- half-life [1]: 30 min
- half-life [2]: 52 min
- half-life [3]: 30 min
- half-life [4]: 23 min
- IC50 [5]: 13 nM
- minimal effective dose [6]: 4 mg/kg
- IC50 [7]: 2 nM
- fraction unbound [8]: 0.16
- inhibition in vivo at 4 mg/kg [16]: 71%
- IC50 [9]: 3.9 nM
- solubility [10]: 120 µg/mL (≈ 230 µM)
- half-life [12]: 79 min
- AUC(0-t) at 24 h [13]: 8.7 µM·h
- Papp [14]: 80 ×10⁻⁶ cm/s
